What was measured:
[1] = Toxicity in Galleria mellonella wax moth larve assessed as mortality at 10 mg/kg relative to control; format: organism-based; settings: in vivo, read-out: Activity
L929 = experiment: Cytotoxicity against mouse L929 cells assessed as increase in cell viability at 0.13 to 2 mg/ml measured after 48 hrs by MTT assay relative to control; format: cell-based; settings: l929, 48 h, dose 0.13-2 mg/ml
Summary of the method: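 MTT assay. HeLa or L929 cells were seeded at 1×10^4/well in DMEM with 10% FBS and grown 12 h at 37 °C. They were exposed to 0.13–2 mg/mL compound (DMSO stock) for 48 h, then given 0.5 mg/mL MTT for 3 h at 37 °C. Formazan was dissolved in DMSO and read at 490 nm. Survival % was blank-corrected against the 0.5% DMSO medium control.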

[2] = target: Metallo-beta-lactamase type 2 (Klebsiella pneumoniae) (UniProt C7C422); experiment: Inhibition of wild type N-terminal His6-tagged Klebsiella pneumoniae NDM-1 expressed in Escherichia coli BL21 assessed as ratio of Kinact/Ki using nitrocefin as substrate measured after 30 mins
Summary of the method: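 1 nM purified His6-NDM-1 was mixed with varying compound concentrations in 50 mM phosphate buffer ± 50 µM ZnSO4 with BSA. Nitrocefin was added at 7× Km and velocity read at 482 nm, in triplicate. ln(% residual activity) versus incubation time gave kobs, which was fitted hyperbolically against concentration for KI and kinact.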

[3] = target: Metallo-beta-lactamase type 2 (Klebsiella pneumoniae) (UniProt C7C422); experiment: Time dependent inhibition of wild type N-terminal His6-tagged Klebsiella pneumoniae NDM-1 expressed in Escherichia coli BL21 assessed as residual activity using nitrocefin as substrate
Summary of the method: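 Purified NDM-1 (residues G36–R270, N-terminal His6, expressed in E. coli BL21), 1 nM, mixed with varying inhibitor concentrations in 50 mM phosphate buffer with or without 50 µM ZnSO4, plus BSA. Nitrocefin at 7×Km was the substrate, read at 482 nm. Residual activity was followed against preincubation time, fitted as pseudo-first-order to give KI and kinact. Triplicate assays.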

[4] = Covalent inhibition of Escherichia coli NDM-1 using nitrocefin as substrate

Chain of Metallo-beta-lactamase type 2 (Klebsiella pneumoniae) (C7C422 whole entry, the tested form may be a part): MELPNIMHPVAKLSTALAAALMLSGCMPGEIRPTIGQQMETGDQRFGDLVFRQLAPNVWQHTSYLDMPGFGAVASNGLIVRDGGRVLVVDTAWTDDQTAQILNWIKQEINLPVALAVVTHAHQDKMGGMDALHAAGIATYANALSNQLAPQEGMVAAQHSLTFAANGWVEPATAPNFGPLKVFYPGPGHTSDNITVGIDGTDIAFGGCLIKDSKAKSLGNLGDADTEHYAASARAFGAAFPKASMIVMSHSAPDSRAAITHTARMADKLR

For `CC(C)(C)OC(=O)NCCn1[se]c2ccccc2c1=O`, which mortality [1] is on record?
The mortality was 100%.

And the Activity (L929)?
Its Activity is 70%.

And the Ratio [2]?
Its Ratio is 0.067 mM⁻¹ s⁻¹.

What about the Activity [3] of the same molecule?
The Activity was 11%.

With `O=c1c2ccccc2[se]n1-c1ccccc1` [EBSELEN] as the molecule, how does the Ki [4] read?
The Ki was 380 nM.

From ChEMBL document CHEMBL4673212, “Investigation of synergistic antimicrobial effects of the drug combinations of meropenem and 1,2-benzisoselenazol-3(2H)-one derivatives on carbapenem-resistant Enterobacteriaceae producing NDM-1” (Eur J Med Chem, 2018)
